High-throughput results from PubChem.
Sampled rows, rich in hits. Any-hit rate of the full collection: about 1.7%.
Scp1 inh: Scp-1 (human) phosphatase inhibition; Q9GZU7; Recombinant Scp1, phosphopeptide, malachite green phosphate absorbance; inhibition, % at 20 µM; 0.88% of 340,000 active;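 active means inhibition above about 50% at 20 µM, limit read from the data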;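 further: plate controls were DMSO wells with enzyme for no effect and wells lacking enzyme for full effect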
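Incubation: 45 min enzyme reaction at room temperature / System: truncated SCP-1 phosphatase (76-261aa) / Reagent: Phospho 17-mer peptide substrate / Buffer or medium: Acidic Tris acetate buffer with magnesium and detergent / Signal: absorbance at 630 nm / Doses: one concentration, 20 µM, with 1.0% DMSO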
DNMT1 block: inhibitors of human DNMT1. DNMT1 molecular beacon, Hinp1I cleavage, fluorescence. inhibition (reported as % activation of signal), % at 10 µM. 0.83% of 360,000 active. AID 588458; in the data active means inhibition above about 50%
LMPTP inh: blocks human LMPTP phosphatase | P24666 | AID 651560 | recombinant LMPTP-A, OMFP fluorogenic substrate, fluorescence intensity | 0.22% of 360,000 active | inhibition, % at 20 µM;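 active means compounds that cut the enzyme signal by at least half of the control window in the single-dose screen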;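 further: plate controls were DMSO wells with enzyme plus substrate for no effect and substrate without enzyme for full effect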
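material = LMPTP-A | quantity = 0.625 nM enzyme | reagent = OMFP substrate, 400 µM final | buffer or medium = Bis-Tris pH 6.0, DTT, detergent | detection = endpoint fluorescence intensity from OMFP dephosphorylation | dosing = single 20 µM dose | read-out basis = % inhibition relative to no-enzyme and uninhibited control wells | control set = no-enzyme and uninhibited controls | timing = 50 min at room temperature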
SUMO1 PPI mod: alters human SUMO1 binding to SIM partners | AID 602429 | 0.33% of 360,000 active | SUMO1 binding to a labelled peptide, TR-FRET, 1 h | inhibition, % at 20 µM | P63165; in the data active means inhibition above about 37%
Casp6 inh: blocks human caspase-6 cleavage activity | purified caspase-6, Z-VEID-R110 cleavage fluorescence | 0.53% of 350,000 active | AID 686996 | inhibition, % at 12.5 µM;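 active means mean inhibition across replicates at least about 35%, with every replicate also reaching that limit, limit read from the data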;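 further: 0% = median of neutral control wells and 100% = no fluorescence left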
STEP block: inhibitors of human striatal-enriched phosphatase STEP | P54829 | recombinant STEP, OMFP fluorogenic substrate, fluorescence | inhibition, % at 20 µM | 0.25% of 360,000 active | AID 588621;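 active means inhibition at 20 µM, scaled per plate between control wells, above about 37%, limit read from the data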;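 further: 0% = DMSO with enzyme and substrate and 100% = substrate only without enzyme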
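Also added – OMFP at 25 µM · Test system – STEP tyrosine phosphatase · Technique – FITC-channel fluorescence of OMFP product · Schedule – 20 min at room temperature, dark · Evaluation – control-normalized % inhibition with plate pattern correction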
Starred values were filed as active, the others as inactive.

Screening CC1CCCC(C)N1C(=O)CSc1nnc(NC(=O)Cc2cccs2)s1 (stereo unspecified) returned Scp1 inh -8.1, DNMT1 block 2.4, LMPTP inh -0.3, SUMO1 PPI mod 2.0 and STEP block -2.6.
`O=C(NCCO)C(=O)NCC(c1cccs1)S(=O)(=O)c1ccc(F)cc1` (stereo unspecified) gave DNMT1 block 1.0, LMPTP inh -0.7, SUMO1 PPI mod -1.5, Casp6 inh -2.3 and STEP block -0.1.
For CC1CCN(Cc2nc(-c3ccccc3)no2)CC1 the results were Scp1 inh -10.8, DNMT1 block -1.8, LMPTP inh -1.0, SUMO1 PPI mod 49.9* and STEP block -3.7.
For CN(C)CCNC(=O)c1cccc(S(=O)(=O)Nc2ccccc2F)c1 the results were Scp1 inh -6.0, DNMT1 block 1.2, LMPTP inh 1.9, SUMO1 PPI mod 1.5, Casp6 inh 48.7* and STEP block -0.3.
For CC(C)(C)NC(=O)C(=O)NN=C1CCCCCCCCCCC1 the results were Scp1 inh -3.5, DNMT1 block -4.5, LMPTP inh -1.1, SUMO1 PPI mod -0.8, Casp6 inh 60.4* and STEP block -0.2.
Screening Cn1c(N)c(N=O)c(=O)n(C)c1=S returned Scp1 inh -2.2, DNMT1 block 6.2, LMPTP inh -0.3, SUMO1 PPI mod -36.3, Casp6 inh 60.0* and STEP block -3.4.
Screening Cc1noc(C)c1NC(=O)Nc1ccc2c(c1)CC(=O)N([C@H](C)CO)C[C@H](C)[C@@H](CN(C)S(=O)(=O)c1ccc(Cl)cc1)O2 returned Casp6 inh 2.4.
Screening C=CCN1C(=O)/C(=C/c2ccc(OCC(=O)O)cc2)S/C1=N/c1nccs1 returned Scp1 inh 0.3, DNMT1 block 1.0, LMPTP inh 0.9, SUMO1 PPI mod -5.9, Casp6 inh 38.2* and STEP block 2.5.
`Cc1ccc(C2=NC(=O)/C(=C/c3cc(O)c(O)c(Br)c3)S2)cc1` gave Scp1 inh 30.1, DNMT1 block -5.9, LMPTP inh 17.5, SUMO1 PPI mod 28.0, Casp6 inh 78.9* and STEP block -2.7.
CCOc1ccc(Cc2n[nH]c(=S)n2N)cc1 was read as Scp1 inh -2.7, DNMT1 block -4.6, LMPTP inh -2.3, SUMO1 PPI mod 2.2 and STEP block 2.9.
O=[N+]([O-])c1c(Nc2ccccc2O)cc(Cl)c2nonc12 was read as Scp1 inh -7.7, DNMT1 block -7.6, LMPTP inh 4.4, SUMO1 PPI mod 10.4, Casp6 inh 8.3 and STEP block 13.9.
For C=CCn1c(SCC(=O)c2ccc(O)c(O)c2)nnc1-c1cccc(C)c1 the results were Scp1 inh -8.1, DNMT1 block 2.3, LMPTP inh 15.8, SUMO1 PPI mod -6.4, Casp6 inh 20.8 and STEP block 2.1.
CCOc1ccc(NC(=O)CNC(=O)c2nn(-c3ccc(OC)c(OC)c3)c(=O)c3ccccc23)cc1 was read as Scp1 inh -10.2, DNMT1 block 6.0, LMPTP inh 2.4, SUMO1 PPI mod -20.6, Casp6 inh -2.2 and STEP block 4.2.
Screening Cc1ccc(-c2ccc(S(=O)(=O)N3CC(C)OC(C)C3)cc2)cc1 (stereo unspecified) returned Scp1 inh -4.3, DNMT1 block 2.5, LMPTP inh -0.3, SUMO1 PPI mod 0.7, Casp6 inh -0.9 and STEP block -0.9.
For O=S(=O)(O)c1cc(O)c(N=Nc2ccc(O)cc2O)c2ccccc12 the results were Scp1 inh 61.0*, DNMT1 block 55.0*, LMPTP inh 49.7, SUMO1 PPI mod 43.7*, Casp6 inh 52.0* and STEP block 10.2.
O=C(O)c1cccc(-c2ccc(/C=c3/sc4nc5ccccc5n4c3=O)o2)c1 was read as Scp1 inh 96.3*, DNMT1 block 86.8*, LMPTP inh 49.2, SUMO1 PPI mod 103.3*, Casp6 inh 36.6* and STEP block 93.9*.
Screening CCC1CCCCN1CCCNC(=O)COc1cc(=O)n(C)c2ccccc12 (stereo unspecified) returned Scp1 inh -9.0, DNMT1 block -1.3, LMPTP inh -0.9, SUMO1 PPI mod 43.7* and STEP block -3.3.
CC(=O)NC1C(=O)N(CCN2CCOCC2)c2ccc(F)cc21 (stereo unspecified) was read as Scp1 inh -4.2, DNMT1 block -1.9, LMPTP inh -1.0, SUMO1 PPI mod 8.9, Casp6 inh 51.6* and STEP block -8.2.
O=C(/C=C/c1cccs1)Nc1scc(-c2ccccc2)c1C(=O)O was read as Scp1 inh 13.0, DNMT1 block 3.3, LMPTP inh 0.4, SUMO1 PPI mod 16.4, Casp6 inh 53.6* and STEP block -5.1.
`COc1cc(C(O)c2nc(-c3ccncc3)cs2)ccc1F` (stereo unspecified) gave DNMT1 block 2.6, LMPTP inh -1.7, SUMO1 PPI mod -0.6, Casp6 inh 0.7 and STEP block 1.0.
Screening CCOC(=O)N1CCN(C(=O)CCN2C(=O)/C(=C\c3ccccc3OC)SC2=S)CC1 returned Scp1 inh -12.8, DNMT1 block -1.2, LMPTP inh 0.4, SUMO1 PPI mod -28.3 and STEP block 1.5.
`Cc1ccsc1C=Nc1ccc(O)cc1` gave Scp1 inh -7.3, DNMT1 block 89.4*, LMPTP inh 33.5, SUMO1 PPI mod 67.9* and STEP block 22.6.
Screening COc1ccc(NC(=O)N2CCCC(C(=O)Nc3cccc(C)c3C)C2)cc1 (stereo unspecified) returned Scp1 inh -5.8, DNMT1 block 2.4, LMPTP inh -1.0, SUMO1 PPI mod 2.3, Casp6 inh 5.0 and STEP block -0.3.
COC(=O)c1ccc(NC(=O)Nc2ccc([N+](=O)[O-])cc2)cc1 was read as Scp1 inh 8.1, DNMT1 block 0.5, LMPTP inh 84.7*, SUMO1 PPI mod 0.0, Casp6 inh -1.3 and STEP block 23.9.
Cc1ccc(CNC(=O)c2ccccc2NS(=O)(=O)c2ccc(Cl)nc2)cc1 was read as Scp1 inh -17.3, DNMT1 block 1.2, LMPTP inh 1.6, SUMO1 PPI mod 6.0, Casp6 inh 2.4 and STEP block -1.3.
For COc1cccc2c1-c1c(O)cccc1C2=O the results were Scp1 inh 26.4, DNMT1 block 25.8, LMPTP inh 2.7, SUMO1 PPI mod 10.1, Casp6 inh 2.1 and STEP block 19.8.
For CC1CCN(S(=O)(=O)c2ccc3c(c2)C(Cl)(Cl)C(=O)N3)CC1 the results were DNMT1 block 14.2, LMPTP inh -2.9, SUMO1 PPI mod 14.9, Casp6 inh 69.1* and STEP block 3.1.
COc1ccc(CNC(=O)CN2C(=O)NC3(CCCCCC3)C2=O)cc1OC was read as Scp1 inh -3.6, DNMT1 block -2.8, LMPTP inh -0.5, SUMO1 PPI mod 2.7, Casp6 inh 0.8 and STEP block 2.6.
